One series deals with Cannabinoid receptor 2 (Homo sapiens, UniProt P34972). In words: Displacement of specific CP-55940 binding in CHO cells stably transfected with human cannabinoid receptor 2. The class given is cell-based.
The target in a further series is Cannabinoid receptor 1 (Homo sapiens, UniProt P21554). In words: biochemical. The class given is cell-based, CHO.
Series [1] is described as follows: Partition coefficient (logP) (HPLC). As to conditions: octanol/water. It counts as physicochemical. The gist of the method: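 logP was measured with a validated reverse-phase HPLC method.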
A further series concerns Mus musculus. The series can be described thus: Antagonism of WIN-55212-2 induced hypothermia in mice expressed as least effective dose upon peroral administration. The class given is functional.
The subject of the next series is Rattus norvegicus. In words: Antagonism of CP-55940 induced hypotension in rat expressed as effective dose upon peroral administration. Conditions: po.
Another series concerns the target P-glycoprotein (ABCB1) (Homo sapiens, UniProt P08183). In words: P-glycoprotein-based membrane transport factor, expressed as the ratio of the bottom to top transport and top to bottom transport. Conditions: not told.

Sequence of Cannabinoid receptor 2 (P34972 whole entry): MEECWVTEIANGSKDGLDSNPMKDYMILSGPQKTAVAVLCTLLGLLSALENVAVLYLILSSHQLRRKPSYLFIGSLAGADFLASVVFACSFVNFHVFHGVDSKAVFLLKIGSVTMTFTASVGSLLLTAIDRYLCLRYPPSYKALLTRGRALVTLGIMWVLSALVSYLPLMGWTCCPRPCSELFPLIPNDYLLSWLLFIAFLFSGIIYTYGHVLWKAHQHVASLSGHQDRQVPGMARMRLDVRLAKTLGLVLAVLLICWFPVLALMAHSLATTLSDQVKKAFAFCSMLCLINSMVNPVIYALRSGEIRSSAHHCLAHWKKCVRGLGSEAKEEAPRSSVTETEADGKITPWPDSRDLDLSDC
Sequence of P-glycoprotein (ABCB1) (P08183 whole entry): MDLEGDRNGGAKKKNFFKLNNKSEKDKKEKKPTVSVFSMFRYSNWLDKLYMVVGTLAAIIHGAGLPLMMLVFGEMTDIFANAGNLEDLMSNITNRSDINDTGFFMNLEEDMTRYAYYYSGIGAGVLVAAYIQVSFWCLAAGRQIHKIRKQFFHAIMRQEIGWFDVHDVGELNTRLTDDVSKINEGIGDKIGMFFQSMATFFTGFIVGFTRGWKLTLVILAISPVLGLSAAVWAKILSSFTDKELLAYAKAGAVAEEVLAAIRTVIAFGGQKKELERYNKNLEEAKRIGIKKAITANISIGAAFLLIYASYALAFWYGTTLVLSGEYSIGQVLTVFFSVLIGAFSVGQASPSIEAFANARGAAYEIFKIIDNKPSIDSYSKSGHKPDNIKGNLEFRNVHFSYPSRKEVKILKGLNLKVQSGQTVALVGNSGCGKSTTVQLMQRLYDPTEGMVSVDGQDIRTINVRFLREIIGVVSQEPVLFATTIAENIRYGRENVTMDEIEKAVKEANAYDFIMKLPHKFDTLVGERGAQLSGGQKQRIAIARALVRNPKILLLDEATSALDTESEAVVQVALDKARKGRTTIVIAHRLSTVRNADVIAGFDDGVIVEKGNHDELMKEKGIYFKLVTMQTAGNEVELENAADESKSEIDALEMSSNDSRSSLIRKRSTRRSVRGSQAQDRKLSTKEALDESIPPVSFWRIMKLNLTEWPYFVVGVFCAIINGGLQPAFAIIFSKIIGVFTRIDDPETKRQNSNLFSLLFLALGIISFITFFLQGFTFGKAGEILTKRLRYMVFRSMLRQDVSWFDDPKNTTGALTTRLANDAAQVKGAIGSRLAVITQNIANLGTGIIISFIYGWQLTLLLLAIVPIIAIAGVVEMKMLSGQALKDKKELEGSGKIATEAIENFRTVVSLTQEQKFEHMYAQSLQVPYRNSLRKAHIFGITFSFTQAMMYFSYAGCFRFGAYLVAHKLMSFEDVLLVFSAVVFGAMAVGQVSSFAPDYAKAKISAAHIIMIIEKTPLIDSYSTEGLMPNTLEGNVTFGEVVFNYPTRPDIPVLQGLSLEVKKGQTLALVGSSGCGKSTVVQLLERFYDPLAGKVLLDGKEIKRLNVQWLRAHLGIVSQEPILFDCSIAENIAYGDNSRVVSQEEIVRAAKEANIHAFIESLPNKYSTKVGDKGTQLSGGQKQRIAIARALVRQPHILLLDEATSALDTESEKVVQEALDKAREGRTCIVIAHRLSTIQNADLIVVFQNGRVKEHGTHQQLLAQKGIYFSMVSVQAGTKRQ
Sequence of Cannabinoid receptor 1 (P21554 whole entry): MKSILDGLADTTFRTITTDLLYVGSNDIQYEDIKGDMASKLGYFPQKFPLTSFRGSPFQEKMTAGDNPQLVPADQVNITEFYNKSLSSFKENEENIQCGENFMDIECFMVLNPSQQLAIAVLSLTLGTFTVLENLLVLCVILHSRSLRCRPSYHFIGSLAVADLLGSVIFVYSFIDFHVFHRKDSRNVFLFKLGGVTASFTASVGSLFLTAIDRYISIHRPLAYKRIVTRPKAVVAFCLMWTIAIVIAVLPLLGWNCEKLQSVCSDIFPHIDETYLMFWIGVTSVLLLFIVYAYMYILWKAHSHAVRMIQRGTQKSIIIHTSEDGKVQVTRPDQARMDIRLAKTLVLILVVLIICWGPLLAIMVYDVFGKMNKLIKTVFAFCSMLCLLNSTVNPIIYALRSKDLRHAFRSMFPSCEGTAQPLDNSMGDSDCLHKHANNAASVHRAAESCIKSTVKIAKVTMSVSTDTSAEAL

Take `CN/C(=N\S(=O)(=O)N1CCCCCC1)N1CC(c2ccccc2)C(c2ccc(Cl)cc2)=N1` (stereo not drawn): the Ki on Cannabinoid receptor 2 stood at 1030 nM; on Cannabinoid receptor 1, 155 nM.

Turning to `CC/N=C(\NS(=O)(=O)N(CC)CC)N1CC(c2ccccc2)C(c2ccc(Cl)cc2)=N1` (stereo not drawn), the Ki at Cannabinoid receptor 2 is 2860 nM; on Cannabinoid receptor 1, 209 nM.

Take `C/N=C(\NS(=O)(=O)N1CCOCC1)N1CC(c2ccccc2)C(c2ccc(Cl)cc2)=N1` (stereo not drawn): the logP in series [1] stood at 3.8. In addition, the LED in the series on Mus musculus amounted to 3 mg/kg. At Cannabinoid receptor 2, this compound gave a Ki of 5370 nM. In the series on Rattus norvegicus, it took a dose of 27 mg/kg to reach the 50% effect level (ED50).

On to `C/N=C(\NS(=O)(=O)N1CCSCC1)N1CC(c2ccccc2)C(c2ccc(Cl)cc2)=N1` (stereo not drawn), for which the Ki at Cannabinoid receptor 2 is 3530 nM; on Cannabinoid receptor 1, 24 nM.

For the compound `CNC(=NS(=O)(=O)N1CCCCCCC1)N1CC(c2ccccc2)C(c2ccc(Cl)cc2)=N1` (stereo not drawn), the Ki turned out to be 2580 nM on Cannabinoid receptor 2 and 125 nM at Cannabinoid receptor 1.

Regarding `CCN(CC)S(=O)(=O)N=C(NC(C)C)N1CC(c2ccccc2)C(c2ccc(Cl)cc2)=N1` (stereo not drawn), the values for the Ki at Cannabinoid receptor 2 and at Cannabinoid receptor 1 were 2750 nM and 60 nM, respectively.

In turn, `Cc1c(C(=O)NN2CCCCC2)nn(-c2ccc(Cl)cc2Cl)c1-c1ccc(Cl)cc1` [RIMONABANT] showed an LED with Mus musculus of 3 mg/kg. In the series with Rattus norvegicus, this compound gave an ED50 of 3.2 mg/kg.

For the compound `CN/C(=N\S(=O)(=O)N1CCCCC1)N1C[C@H](c2ccccc2)C(c2ccc(Cl)cc2)=N1`, the logP in series [1] was 4.8. Moreover, in the series with Mus musculus, the LED turned out to be 10 mg/kg. The efflux ratio on P-glycoprotein (ABCB1) came to 1.4. This compound also showed an ED50 with Rattus norvegicus of 8 mg/kg.

`CN=C(NS(=O)(=O)N1CCCC1)N1CC(c2ccccc2)C(c2ccc(Cl)cc2)=N1` (stereo not drawn): the Ki at Cannabinoid receptor 2 was found to be 1600 nM; on Cannabinoid receptor 1, 231 nM.

For `CCN(C)S(=O)(=O)NC(=NC)N1CC(c2ccccc2)C(c2ccc(Cl)cc2)=N1` (stereo not drawn), the Ki stood at 1870 nM on Cannabinoid receptor 2 and 117 nM on Cannabinoid receptor 1.

As to `CN=C(NS(=O)(=O)N1CCS(=O)(=O)CC1)N1CC(c2ccccc2)C(c2ccc(Cl)cc2)=N1` (stereo not drawn), the Ki on Cannabinoid receptor 1 is 832 nM.

`CCN(CC)S(=O)(=O)N/C(=N\C)N1CC(c2ccccc2)C(c2ccc(Cl)cc2)=N1` (stereo not drawn) yielded a logP in series [1] of 4.8. In the series with Mus musculus, this compound registered an LED of 3 mg/kg. On P-glycoprotein (ABCB1), the efflux ratio turned out to be 1.5. The Ki on Cannabinoid receptor 2 is 3270 nM; on Cannabinoid receptor 1, 30 nM. The ED50 with Rattus norvegicus was 20 mg/kg.

`CCN(CC)S(=O)(=O)NC(=NC)N1CC(c2cccnc2)C(c2ccc(Cl)cc2)=N1` (stereo not drawn) yielded a logP in series [1] of 3.2. At P-glycoprotein (ABCB1), the efflux ratio was 3.4. Also, the inhibitory constant (Ki) at Cannabinoid receptor 2 was found to be 9080 nM; on Cannabinoid receptor 1 it was 141 nM. Moreover, the median effective dose (ED50) in the series with Rattus norvegicus is greater than 30 mg/kg.

For `CNC(=NS(=O)(=O)N1CCCCC1)N1CC(c2ccccc2)C(c2ccc(Cl)cc2)=N1` (stereo not drawn), the affinity at Cannabinoid receptor 2, expressed as Ki, was 1320 nM. This lies in the single-digit micromolar range.

Regarding `CN/C(=N\S(=O)(=O)c1ccc(Cl)cc1)N1C[C@H](c2ccccc2)C(c2ccc(Cl)cc2)=N1` [IBIPINABANT], the logP in series [1] worked out at 5.1. The LED in the series with Mus musculus was 3 mg/kg. The ED50 in the series on Rattus norvegicus stood at 5.5 mg/kg.

In the case of `C/N=C(\NS(=O)(=O)N(C)C(C)C)N1CC(c2ccccc2)C(c2ccc(Cl)cc2)=N1` (stereo not drawn), the Ki came out at 1130 nM at Cannabinoid receptor 2 and 32 nM on Cannabinoid receptor 1.

On to `C/N=C(\NS(=O)(=O)N(C)C)N1CC(c2ccccc2)C(c2ccc(Cl)cc2)=N1` (stereo not drawn), for which the affinity at Cannabinoid receptor 2, expressed as Ki, was 3830 nM.

A word on the Ki: it is the dissociation constant of the complex between target and ligand, obtained from inhibition or displacement. Read a high Ki as a looser hold on the target. As usually defined, the logP is a log measure of how a compound divides between an organic and an aqueous phase. A word on the ED50: it is the dose at which the effect has come halfway, by size or by number of responders. As usually defined, the efflux ratio is the permeability from basolateral to apical divided by that in the opposite direction, in the common usage.

The values are drawn from ChEMBL document CHEMBL1143468, “Novel 3,4-diarylpyrazolines as potent cannabinoid CB1 receptor antagonists with lower lipophilicity” (Bioorg Med Chem Lett, 2005).
